Assay results published in ChEMBL document CHEMBL2417524, “Cytotoxic clerodane diterpenoids from the leaves and twigs of Casearia balansae” (J Nat Prod, 2013).

Tests used:
[1] = system: SK-OV-3; test: Cytotoxicity against human SKOV3 cells after 72 hrs by MTT assay; type: functional, cell-based; conditions: SK-OV-3, 72 h
Outline: (§1)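 Antiproliferative screen on cancer lines PC3, DU145, SKOV3 and A549 and on normal human WI-38 fibroblasts. Paclitaxel was the positive control and DMSO the negative control. IC50 in μM reported as the mean of duplicate measurements.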

[2] = system: PC-3; test: Cytotoxicity against human PC3 cells after 72 hrs by MTT assay; type: functional, cell-based; conditions: PC-3, 72 h; outline: as §1
[3] = system: A549; test: Cytotoxicity against human A549 cells after 72 hrs by MTT assay; type: functional, cell-based; conditions: A549, 72 h; outline: as §1
[4] = system: DU-145; test: Cytotoxicity against human DU145 cells after 72 hrs by MTT assay; type: functional, cell-based; conditions: DU-145, 72 h; outline: as §1
[5] = system: WI-38; test: Cytotoxicity against human WI38 cells after 72 hrs by MTT assay; type: cell-based; conditions: WI-38, 72 h; outline: as §1

Row | Structure (SMILES) | IC50 [1] | IC50 [2] | IC50 [3] | IC50 [4] | IC50 [5]
1 | C=CC(=C)CC[C@]1(C)[C@H]2CC(=O)C=C3[C@H](OC(=O)CCC)O[C@H](OC(C)=O)[C@@]32[C@H](OC)C[C@@H]1C (relative stereo) | 7.2 µM | 4.6 µM | 11.3 µM | 7.2 µM | 14.8 µM
2 | C=C(C)[C@@H](C)C[C@@H](O)[C@@H](C)[C@H]1CC[C@@]2(C)[C@@H]3CCC4=C(C[C@]35O[C@@H]5C[C@]12C)C(=O)C=CC4(C)C (relative stereo) | 73.8 µM | 22.5 µM | 37.7 µM | 26.1 µM | 78.4 µM
3 | CC(=O)O[C@H]1C(=O)[C@@]2(C)[C@H]([C@H](OC(=O)c3ccccc3)[C@]3(O)C[C@H](OC(=O)[C@H](O)[C@@H](NC(=O)c4ccccc4)c4ccccc4)C(C)=C1C3(C)C)[C@]1(OC(C)=O)CO[C@@H]1C[C@@H]2O [PACLITAXEL] | – | 0.02 µM | – | 0.04 µM | 0.05 µM
4 | C=CC(=C)CC[C@]1(C)[C@H]2CC(=O)C=C3[C@H](OC(C)=O)O[C@H](OC(C)=O)[C@@]32[C@H](OC)C[C@@H]1C (relative stereo) | 17.6 µM | 6.5 µM | 13.3 µM | 5.6 µM | 20.3 µM
5 | C=CC(=C)CC[C@]1(C)[C@H]2C[C@H](OC(C)=O)C=C3[C@@H](OCC)O[C@H](OC(C)=O)[C@@]32[C@H](OC)C[C@@H]1C | 99.8 µM | 46.4 µM | 45.2 µM | 51.7 µM | 57.6 µM
6 | C=CC(=C)CC[C@]1(C)[C@H]2C[C@H](OC(=O)C(C)CC)C=C3[C@H](OC(C)=O)O[C@H](OC(C)=O)[C@@]32[C@H](O)C[C@@H]1C (relative stereo) | 5.1 µM | 4.5 µM | 5.7 µM | 4.3 µM | 9.8 µM
7 | C=CC(=C)CC[C@]1(C)[C@H]2C[C@H](OC(=O)C(C)CC)C=C3[C@H](OC(C)=O)O[C@@H](OC(C)=O)[C@@]32[C@H](OC)C[C@@H]1C (relative stereo) | 7.2 µM | 5.6 µM | 7.9 µM | 4.8 µM | 13.3 µM
8 | C=CC(=C)CC[C@]1(C)[C@H](C)CC[C@@]23[C@@H](OC(C)=O)O[C@H](OC(C)=O)[C@@H]2C[C@H](O)C[C@@H]13 (relative stereo) | 17.9 µM | 8.2 µM | 15.2 µM | 6.6 µM | 26.3 µM
9 | C=CC(=C)CC[C@]1(C)[C@H]2C[C@H]3C[C@@H]4[C@H](OC(C)=O)O[C@H](O3)[C@@]42CC[C@@H]1C | 30.6 µM | 6.2 µM | 19.7 µM | 13.3 µM | 41 µM
10 | C=CC(=C)CC[C@]1(C)[C@H]2C[C@@H](OC(C)=O)C=C3[C@H](OC(C)=O)O[C@H](OC(C)=O)[C@@]32[C@H](OC)C[C@@H]1C | 6.2 µM | 4.7 µM | 7.1 µM | 4.3 µM | 13.3 µM
11 | C=CC(=C)CC[C@]1(C)[C@H]2C[C@H](OC(=O)C(C)CC)C=C3[C@@H](OCC)O[C@H](OC(C)=O)[C@@]32[C@H](O)C[C@@H]1C (relative stereo) | 15.3 µM | 46.9 µM | 49.8 µM | 14.8 µM | 60.2 µM
12 | C=CC(=C)CC[C@]1(C)[C@H]2C[C@H](O)C[C@@H]3[C@H](OC(=O)CCC)O[C@H](OC(C)=O)[C@@]32CC[C@@H]1C | 25.3 µM | 7.2 µM | 13.9 µM | 67.2 µM | 58.1 µM
13 | C=CC(=C)CC[C@]1(C)[C@H]2C[C@@H](OC(C)=O)C=C3[C@@H](OCC)O[C@H](OC(C)=O)[C@@]32[C@H](OC)C[C@@H]1C (relative stereo) | 35.9 µM | 34.2 µM | 53.3 µM | 47.2 µM | 55.7 µM
14 | C=CC(=C)CC[C@]1(C)[C@H]2C[C@@H](O)C[C@@H]3[C@H](OC(=O)CCC)O[C@H](OC(C)=O)[C@@]32CC[C@@H]1C (relative stereo) | 10.2 µM | 6.3 µM | 16.2 µM | 5.8 µM | 21.1 µM
15 | C=CC(=C)CC[C@]1(C)[C@H]2C[C@H]3C[C@@H]4[C@@H](OC(C)=O)O[C@H](O3)[C@@]42CC[C@@H]1C | 36.2 µM | 5.6 µM | 24 µM | 14.1 µM | 51 µM
16 | C=CC(=C)CC[C@]1(C)[C@H]2C[C@@H](OC(C)=O)C[C@@H]3[C@H](OC(C)=O)O[C@H](OC(C)=O)[C@@]32CC[C@@H]1C (relative stereo) | 38.2 µM | 36.1 µM | 66.2 µM | 20 µM | 56.9 µM
17 | C=CC(=C)CC[C@]1(C)[C@H]2C[C@H](OC(=O)C(C)CC)C=C3[C@H](OC(=O)CCC)O[C@H](OC(C)=O)[C@@]32[C@H](O)C[C@@H]1C (stereo partly drawn) [CASEAMEMBRIN A] | 8.7 µM | 10.5 µM | 15.7 µM | 5 µM | 19.6 µM
